Experimental data from publication PMC4059944 (Nature, 2014).
Several values for one entry are separate records, joined by “and”; a condition that tells them apart may be missing. Equal values may be shown once. Ends that are not written are not given here.

T1: fluorescein-labelled yeast Sld5 peptide (1-19) (S. cerevisiae)
T1 peptide: fluorescein-MDINIDDILAELDKETTAV

T2: Ctf4 N-terminal deletion (Ctf4CTD, aa 461-927) (S. cerevisiae, UniProt Q01454 461-927)
T2 sequence: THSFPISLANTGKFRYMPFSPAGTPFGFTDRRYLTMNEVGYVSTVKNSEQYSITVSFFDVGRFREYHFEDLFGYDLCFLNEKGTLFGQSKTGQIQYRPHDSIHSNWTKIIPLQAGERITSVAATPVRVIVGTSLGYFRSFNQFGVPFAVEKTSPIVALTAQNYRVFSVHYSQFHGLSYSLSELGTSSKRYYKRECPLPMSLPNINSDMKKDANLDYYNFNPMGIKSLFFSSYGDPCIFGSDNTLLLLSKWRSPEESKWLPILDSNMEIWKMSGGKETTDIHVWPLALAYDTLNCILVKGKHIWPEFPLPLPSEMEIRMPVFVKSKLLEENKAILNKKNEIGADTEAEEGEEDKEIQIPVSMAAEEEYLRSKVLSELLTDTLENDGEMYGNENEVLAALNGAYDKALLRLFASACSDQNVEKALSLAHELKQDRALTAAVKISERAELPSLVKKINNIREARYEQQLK


Columns and labels:
[1] = Multi-angle laser scattering; assay type: physicochemical, yeast (S. cerevisiae); settings: size exclusion chromatography - MALS
Procedure, shortened: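 Recombinant His-tagged full-length yeast Ctf4, expressed in E. coli BL21(DE3)-CodonPlus (1 mM IPTG, 37°C, 2 h), purified by Ni-NTA, Mono Q ion exchange and Superdex 200 gel filtration. About 100 μg loaded onto an HPLC size-exclusion column equilibrated in 150 mM NaCl, 20 mM Tris pH 8.0, 1 mM DTT. Eluate read by 8-angle light scattering and refractive index detectors.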

[2] = Native mass spectrometry, oligomeric state; assay type: physicochemical, yeast (S. cerevisiae); settings: nano-electrospray, 500 mM ammonium acetate
[3] = target: T1, fluorescein-labelled yeast Sld5 peptide …; test: fluorescence polarisation
SEC-MALS = target: the molecule itself; test: SEC-MALS
Ctf4CTD = test: Analytical gel filtration of Ctf4CTD - GINS; assay type: binding, yeast (S. cerevisiae); settings: Superdex S200, 20 mM HEPES pH 7.2, 140 mM KCl, full-length or N-terminally truncated Sld5
[4] = target: T2, Ctf4 N-terminal deletion (Ctf4CTD, aa …); test: negative-stain single-particle electron microscopy

| Molecule | oligomeric state in solution (MALS) [1] | oligomeric state in solution (native mass spectrometry) [2] | fold tighter association than the Pol1 motif [3] [fold] | stoichiometry N (SEC-MALS) | Ctf4 - GINS interaction (Ctf4CTD) | stoichiometry N [4] |
| --- | --- | --- | --- | --- | --- | --- |
| Ctf4CTD (yeast Ctf4 amino acids 471 to 927) (domain or fragment) TGKFRYMPFSPAGTPFGFTDRRYLTMNEVGYVSTVKNSEQYSITVSFFDVGRFREYHFEDLFGYDLCFLNEKGTLFGQSKTGQIQYRPHDSIHSNWTKIIPLQAGERITSVAATPVRVIVGTSLGYFRSFNQFGVPFAVEKTSPIVALTAQNYRVFSVHYSQFHGLSYSLSELGTSSKRYYKRECPLPMSLPNINSDMKKDANLDYYNFNPMGIKSLFFSSYGDPCIFGSDNTLLLLSKWRSPEESKWLPILDSNMEIWKMSGGKETTDIHVWPLALAYDTLNCILVKGKHIWPEFPLPLPSEMEIRMPVFVKSKLLEENKAILNKKNEIGADTEAEEGEEDKEIQIPVSMAAEEEYLRSKVLSELLTDTLENDGEMYGNENEVLAALNGAYDKALLRLFASACSDQNVEKALSLAHELKQDRALTAAVKISERAELPSLVKKINNIREARYEQQLK | stable trimer in solution | stable trimer in solution | ~5 | 3 |  |  |
| GINSPsf1ΔC (Strep III-tagged, for electron microscopy) (complex) chain 1: MGYYDIDDVLADGTEFPCKFQYDIPGLGYLENNPGRPITKNTKLSLPLWLARILAIVGGDEALVDEEPVPFVELLPPDMFSTKVMNAIKTDPVALDLHSINSHFFSLAIKWIMLFSEKELANVVSELLLQRAQELNHHASSLSIDLNADSTGKNSANTNIATSTFLLKLEEMEKEIYKKSHESYKDTKRWMFKK chain 2: MYGDLGNKLVLEAKRTKQLYARSNQDVNLPMYHEDIIRNILKEVSNLRKNTEYLKEQQQLGMLDDKVAKCQYFVTLLCMERNKRCLLAYQRLRTDILDSMAWNNNGLDLMSSITFSQQDTNNLSHQEQEYLKEYCDLITDLKSGDLVDIDLSGSLVPPSDVFID chain 3: MSLPAHLQQTFSPEEIQFIVENEPIKIFPRITTRQKIRGDDRGTGNHTRWQLITTDDKALNNMVAMRSTEVVLWIALLLKQQSKCSIVAPQWLTTKELDRKIQYEKTHPDRFSELPWNWLVLARILFNKAKDDFHDPIHELRGKIQDLREIRQIKVLKGLKYLNESHLQLDNLSLLEINELRPFITEIMDKLREIHTASLTAGTENDEEEFNI chain 4: MDINIDDILAELDKETTAVDSTKITQGSSSTTHRDANTIVGSSLDLNDKTQIYVSPQQDFSDLMKSWKNERCSPELLPYPHQLMKRLLNRISMQSQLIENISMGFLDMQNASNANPPMPNESKLPLLCMETELERLKFVIRSYIRCRLSKIDKFSLYLRQLNEDENSLISLTDLLSKDEIKYHDTHSLIWLKLVNDSILKYMPEELQAINDTEGSVNMIDEPDWNKFVFIHVNGPPDGKWNEDPLLQENEFGKPCYTVTIPDLKEEVELTIGSIYVMRYEVIRDLLRDDKVALI |  |  |  |  | dependent upon the unstructured tail at the N-terminus of the Sld5 subunit of GINS | 1 copies of GINS per Ctf4CTD trimer and 2 copies of GINS per Ctf4CTD trimer and 3 copies of GINS per Ctf4CTD trimer |
